# Measured values published in ChEMBL document CHEMBL1153444, “Discovery of dual inhibitors targeting both HIV-1 capsid and human cyclophilin A to inhibit the assembly and uncoating of the viral capsid” (Bioorg Med Chem, 2009).
# pEC50, pIC50, pKd: −log10 of the molar value. The source made the active and inactive calls. The rule behind the calls is not given here.
# Key:
# [1] = Cytotoxicity against human CEM cells; format: cell-based; details: CEM cells (CCRF-CEM), read-out: TC50 (the source's name)
# [2] = tested on: Simian immunodeficiency virus; experiment: Antiviral activity against SIV in human CEM cells assessed as inhibition of virus-induced cytopathogenicity; format: functional, organism-based, CCRF-CEM; details: Simian immunodeficiency virus, CCRF-CEM; read-out: EC50
# Outline: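 SIV syncytium assay in CEM174 cells (2 × 10⁵ cells/ml) infected with 100 TCID₅₀ SIV per well alongside serial compound dilutions. Cultures were kept 5 days at 37 °C in humidified 5% CO₂, then giant-cell formation was scored microscopically. EC₅₀ is the concentration protecting cells from SIV cytopathogenicity by 50%.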
# [3] = target: Structural capsid protein (Human immunodeficiency virus 1) (UniProt Q76129); experiment: Binding affinity to HIV1 capsid assessed as assembly rate per minute by ultraviolet spectrophotometry assay
# Chain of Structural capsid protein (Human immunodeficiency virus 1) (Q76129 as listed by the source): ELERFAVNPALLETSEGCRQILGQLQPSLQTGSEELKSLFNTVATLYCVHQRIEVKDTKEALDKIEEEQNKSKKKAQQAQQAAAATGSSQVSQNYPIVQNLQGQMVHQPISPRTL
# Outline: (§1)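 Turbidity was read at 350 nm every 10 s after a short equilibration delay. Assembly rate (mOD/min) was taken from the initial slope of absorbance versus time.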
# [4] = target: T1, Peptidyl-prolyl cis-trans isomerase A (Homo sapiens, UniProt P62937); experiment: Inhibition of human cyclophilin A at 6 degC
# T1 sequence (P62937 whole entry): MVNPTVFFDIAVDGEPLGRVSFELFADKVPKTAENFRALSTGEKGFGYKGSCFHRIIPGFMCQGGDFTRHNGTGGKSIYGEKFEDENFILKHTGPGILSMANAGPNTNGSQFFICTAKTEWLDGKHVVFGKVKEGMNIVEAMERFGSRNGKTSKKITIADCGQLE
# Outline: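 PPIase assay at 6 °C in 50 mM HEPES, 100 mM NaCl, using Suc-AAPF-pNA substrate (3 mM stock in THF with 480 mM LiCl). A390 was recorded for 20 s after about a 6 s mixing delay. Cis–trans rate constants came from nonlinear least-squares fits to an integrated first-order equation, and IC₅₀ was calculated from these.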
# [5] = Therapeutic index, TC50 for human CEM cells to EC50 for SIV; format: cell-based, CCRF-CEM
# [6] = target: T1, Peptidyl-prolyl cis-trans isomerase A; experiment: Binding affinity to human cyclophilin A by intrinsic tryptophan fluorescence titration assay; details: for pKd: read-out: Kd
# Outline: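 CypA intrinsic tryptophan fluorescence titration in 20 mM Tris–HCl, 100 mM NaCl, pH 7.4, at 25 °C, with compounds from 10 mM DMSO stocks. Excitation was 280 nm and emission was read at 340 nm. Kd was obtained by fitting intensity against final compound concentration to F₀/F = 1 + Ka·C.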
# [7] = target: Human immunodeficiency virus type 1 integrase (Human immunodeficiency virus 1) (UniProt Q7ZJM1); experiment: Inhibition of HIV1 integrase at 20 uM; parameters: scale not given: the % may be the effect or the level left
# Chain of Human immunodeficiency virus type 1 integrase (Human immunodeficiency virus 1) (Q7ZJM1 as listed by the source): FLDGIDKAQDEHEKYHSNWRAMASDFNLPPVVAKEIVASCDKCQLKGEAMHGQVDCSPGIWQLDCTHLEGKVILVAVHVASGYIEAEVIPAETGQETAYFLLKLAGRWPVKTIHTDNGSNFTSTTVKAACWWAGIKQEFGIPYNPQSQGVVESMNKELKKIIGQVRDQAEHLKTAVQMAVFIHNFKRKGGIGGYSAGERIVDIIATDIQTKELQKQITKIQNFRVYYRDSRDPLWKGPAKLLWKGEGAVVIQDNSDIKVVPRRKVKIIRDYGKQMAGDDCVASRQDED
# Outline: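 Recombinant HIV-1 integrase (E. coli) was preincubated with compound for 30 min. It was then incubated for 30 min at 37 °C on plate-immobilized donor duplex in Tris–HCl pH 7.8, 25 mM NaCl, 7.5 mM MgCl₂, 5 mM β-mercaptoethanol and BSA. Biotinylated target duplex was added for 1 h at 37 °C. Integration products were detected by pNPP phosphatase read-out at A405, and inhibition was taken as the decrease in final absorbance.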
# [8] = target: Protease (Human immunodeficiency virus 1) (UniProt Q9YQ12); experiment: Inhibition of HIV1 protease
# Chain of Protease (Human immunodeficiency virus 1) (Q9YQ12 as listed by the source): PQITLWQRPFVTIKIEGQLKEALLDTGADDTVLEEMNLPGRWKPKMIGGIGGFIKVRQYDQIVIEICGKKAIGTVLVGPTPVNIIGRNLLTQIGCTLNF
# Outline: (§2)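 HIV-1 protease was preincubated with inhibitor (DMSO) for 20 min at room temperature in 0.1 M MES, 0.2 M NaCl, 5 mM EDTA, pH 5.5. The reaction was started with substrate Lys-Ala-Arg-Val-Leu-Phe(NO₂)-Glu-Ala-Met, and hydrolysis was followed as the A280 decrease over 40 min. Inhibition ratio was taken from Ai/A₀, with and without inhibitor.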
# [9] = target: Structural capsid protein (Human immunodeficiency virus 1) (UniProt Q76129); experiment: Binding affinity to HIV1 capsid assessed as assembly rate per minute at 1:1 drug to protein ratio by ultraviolet spectrophotometry assay; outline: as §1
# [10] = target: Structural capsid protein (Human immunodeficiency virus 1) (UniProt Q76129); experiment: Binding affinity to HIV1 capsid assessed as assembly rate per minute at 2:1 drug to protein ratio by ultraviolet spectrophotometry assay; outline: as §1
# [11] = target: Structural capsid protein (Human immunodeficiency virus 1) (UniProt Q76129); experiment: Binding affinity to HIV1 capsid assessed as assembly rate per minute at 0.5:1 drug to protein ratio by ultraviolet spectrophotometry assay; outline: as §1
# [12] = target: Protease (Human immunodeficiency virus 1) (UniProt Q9YQ12); experiment: Inhibition of HIV1 protease assessed as decrease in UV absorbance at 10 uM; outline: as §2
# [13] = target: Protease (Human immunodeficiency virus 1) (UniProt Q9YQ12); experiment: Inhibition of HIV1 protease assessed as decrease in UV absorbance; details: concentration not given here; outline: as §2
SMILES,CC50 [1] [µM],pEC50 [2],Activity (milli optical density/minute) [3],pIC50 [4],selectivity ratio [5],pKd [6],Activity [7] [%],Activity [8],Activity (milli optical density/minute) [9],Activity (milli optical density/minute) [10],Activity (milli optical density/minute) [11],inhibition [12] [%],Activity [3],inhibition [13] [%],Kd [6]
Cc1cc(NS(=O)(=O)c2ccc(NC(=S)Nc3ccc(F)cc3)cc2)no1,75.4,5.16,73.8,6.46,11,3.96,,,,,,,,,
Cc1cc(NS(=O)(=O)c2ccc(NC(=S)Nc3ccccc3)cc2)no1,49.7,5.12,39.2,6.24,7,4.06,,,,,,,,,
Cc1ccc(NC(=S)Nc2ccc(S(=O)(=O)Nc3cc(C)on3)cc2)cc1,41.4,5.02,45.9,,4,3.93,,,,,,,,,
O=C1OCc2ccc(NC(=S)Nc3ccc(F)cc3)cc21,83.7,4.80,55.7,,5,3.64,< 20,inactive,,,,,,,
Cc1cc(NS(=O)(=O)c2ccc(NC(=S)Nc3ccc(Cl)cc3)cc2)no1,37.8,5.39,29,6.16,9,3.97,,,42,19.4,52.2,,,,
O=C1OCc2ccc(NC(=S)Nc3cc(Cl)c(Cl)cc3Cl)cc21,24.4,5.52,67.8,,8,3.83,< 20,inactive,,,,,,,
O=S(=O)(Nc1nccs1)c1ccc(NC(=S)Nc2ccc(Cl)cc2)cc1,19.1,5.24,52.5,6.89,3,4.29,< 20,inactive,,,,,,,
COc1ccc(NC(=S)Nc2ccc3ccccc3c2)cc1,16.1,5.64,66.7,,7,3.91,< 20,inactive,,,,,,,
CCN(CC)c1nc(C)c([N+](=O)[O-])c(NCCNC(=S)Nc2cccc(Br)c2)n1,26.2,5.13,88.1,6.09,4,4.10,,,,,,,,,
COc1ccc(NS(=O)(=O)c2ccc(NC(=S)Nc3ccc(Cl)cc3)cc2)cc1,77.5,5.39,26.3,,19,4.22,,,,,,,,,
O=C1OCc2ccc(NC(=S)Nc3cccc(Br)c3)cc21,30.8,5.34,69.6,,7,3.90,< 20,inactive,,,,,,,
Cc1cc(NS(=O)(=O)c2ccc(NC(=S)Nc3cccc(Cl)c3)cc2)no1,91.9,6.00,15.8,6.48,92,4.10,,,38.4,11.4,43.2,,,,
COc1ccc(NC(=S)Nc2ccc3c(c2)C(=O)OC3)cc1,91.9,5.33,59.1,,20,3.76,< 20,inactive,,,,,,,
Cc1ccc(NC(=S)Nc2ccc(S(=O)(=O)Nc3nccs3)cc2)cc1,20.9,5.66,59,6.35,9,4.11,,,,,,,,,
Cc1cc(NS(=O)(=O)c2ccc(NC(=S)Nc3ccccc3C)cc2)no1,48.4,5.21,64.8,6.22,8,3.93,,,,,,,,,
CC(C)(C)NC(=O)[C@@H]1CN(Cc2cccnc2)CCN1C[C@@H](O)C[C@@H](Cc1ccccc1)C(=O)N[C@H]1c2ccccc2C[C@H]1O,,,,,,,,,,,,> 90,,,

SMILES,CC50 [1] [µM],pEC50 [2],Activity (milli optical density/minute) [3],pIC50 [4],selectivity ratio [5],pKd [6],Activity [7] [%],Activity [8],Activity (milli optical density/minute) [9],Activity (milli optical density/minute) [10],Activity (milli optical density/minute) [11],inhibition [12] [%],Activity [3],inhibition [13] [%],Kd [6]
CCN(CC)c1nc(C)cc(NCCNC(=S)Nc2cccc(Br)c2)n1,8.43,5.26,,,2,3.70,,,,,,,inactive,,
Cc1ccc(NC(=S)Nc2ccc(C)c([N+](=O)[O-])c2)cc1Cl,38.8,5.51,60,6.34,12,4.05,< 20,inactive,,,,,,,
Cc1cc(NS(=O)(=O)c2ccc(NC(=S)Nc3ccc(C)c(Cl)c3)cc2)no1,74.4,6.22,36.4,6.19,127,4.25,,,,,,,,< 5,
COc1ccc(NC(=S)Nc2ccc(S(=O)(=O)Nc3cc(C)on3)cc2)cc1,41.9,5.82,40,,27,4.00,< 20,inactive,,,,,,,
Cc1cc(NS(=O)(=O)c2ccc(NC(=S)Nc3cccc(F)c3)cc2)no1,88,4.94,76.2,6.42,8,3.89,,,,,,,,,
O=C1OCc2ccc(NC(=S)Nc3cccc(F)c3)cc21,60.2,5.20,78.6,,10,3.85,< 20,inactive,,,,,,,
O=C1OCc2ccc(NC(=S)Nc3cccc(Cl)c3)cc21,86,5.38,49.2,,20,3.88,< 20,inactive,,,,,,< 5,
O=C1OCc2ccc(NC(=S)Nc3cc(F)cc(F)c3)cc21,69.1,5.21,63.6,,11,3.29,< 20,inactive,,,,,,,
Cc1cc(NS(=O)(=O)c2ccc(NC(=S)Nc3cccc(Br)c3)cc2)no1,58.7,6.05,31.2,6.35,66,4.05,,,,,,,,,
Cc1ccccc1NC(=S)Nc1ccc2c(c1)C(=O)OC2,46.9,5.55,65.7,,17,,< 20,inactive,,,,,,,Not Active
CCN(CC)c1nc(C)c([N+](=O)[O-])c(NCCNC(=S)Nc2ccc(C)c(Cl)c2)n1,44.2,5.20,91,6.13,7,4.13,,,,,,,,,
Cc1ccc(NC(=S)Nc2ccc(S(=O)(=O)Nc3nccs3)cc2)cc1Cl,37,4.97,27.4,6.80,3,4.29,,,,,,,,,
Cc1ccc(NC(=S)Nc2ccc3c(c2)C(=O)OC3)cc1Cl,18.7,5.34,19.6,6.23,4,4.02,< 20,inactive,,,,,,,
O=C1OCc2ccc(NC(=S)Nc3ccc(Cl)cc3)cc21,83.9,5.21,49.6,,14,3.65,< 20,inactive,,,,,,,
Cc1cccc(NC(=S)Nc2ccc3c(c2)C(=O)OC3)c1,16,4.94,64.6,,1,3.85,< 20,inactive,,,,,,,
